The EternaBench riboswitch data

Tested on: MS2 coat protein
Assay: apparent Kd, MS2 coat protein; higher = weaker binding; RNA-MaP array; FMN 200 µM where present
Summary of the method: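 Stalled E. coli RNA polymerase produced the designs on Illumina sequencing-chip clusters. SNAP-549-labelled MS2 coat protein was added from 0.7 or 1.5 nM, doubling to 3 µM, without and then with constant ligand, in 100 mM Tris-HCl pH 7.5, 80 mM KCl, 4 mM MgCl2, BSA, DTT, yeast tRNA and Tween-20. The apparent Kd is the median of filtered per-cluster fits of green signal normalised to red-channel RNA signal and control-cluster median Fmax.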

[1] = designed as: ON switch for flavin mononucleotide, no ligand
[2] = ligand present: flavin mononucleotide, designed as: ON switch for flavin mononucleotide
[3] = designed as: OFF switch for flavin mononucleotide, no ligand
[4] = ligand present: flavin mononucleotide, designed as: OFF switch for flavin mononucleotide

| Sequence | apparent Kd [1] [nM] | apparent Kd [2] [nM] | apparent Kd [3] [nM] | apparent Kd [4] [nM] |
| --- | --- | --- | --- | --- |
| AUUAAACAUGAGGAUCACCCAUGUCAACAAAGUCGAGGAUAUGGGCAAAUAAAAUAAGAACCAGAAGGCGAAUAAU | 259 | 38 | – | – |
| CGAUGACAAAGUCAUCGAAUACGAACAUGAGGAUCACCCAUGUAGGAUAUGCUACUCAAAGAGUAGCAGAAGGACAUGUGCCUU | – | – | 36.9 | 271 |
| UGUGCGUUGAUCUUCGAUCGGAGUACAUGAGGAUCACCCAUGUAGGAUAUUCAAAGACGCAGAUAGAAGAAGGACAUCGGUUUC | – | – | 10.6 | 9.43 |
| UUUGGGUGGCUGGAGGAUAUUCUUGUGGUUACAUGAGGAUCACCCAUGUGUCGCGCGGUACGCGAGGAGAAGGCUGGCGGCCGUU | 327 | 56.2 | – | – |
| UCAUGGUAGCAGGAUAUGCUUGUAAUUUUUUAUGCAGAAGGGCUUACAUGAGGAUCACCCAUGUGUUAGGUCUA | – | – | 43.4 | 66.2 |
| CAUCAUUCUGUAAGGAUAUUAAUCGAGUGACUUAUUAAGAAGGUACAUGAGGAUCACCCAUGUGGGAGGUGAGG | – | – | 363 | 947 |
| AAGUAUAGAGGAUAUACAUAGAUACAGAUUCAUGUAGAACUACAUGAGGAUCACCCAUGUAGAAGGCUAUACUA | – | – | 30.2 | 159 |
| GCAGGCUUCGAGAAGGACAUGAGGAUCACCCAUGUGCGUGUGAAGCAGCCGUGAGGCUGCAUCAUGUAGGAUAUCGGAGUCUGA | – | – | 74.5 | 500 |
| UGUAUAUAGGCAGGAUAUACAUGAAUAUAUAUGAUGUAGUAUGAUGUAACAUGAGGAUCACCCAUGUAGAAGGGCCAGUAUAUA | – | – | 45.3 | 129 |
| GUAACAUGAGGAUCACCCAUGUCGUGCUAGAUGAGUUCUGGUGAGGAUAUACAUGGUAAAUAACUGUAGAAGGUGCUGGGUACA | 159 | 167 | – | – |
| CCGGCAUAGGAGGAUAUAGGAGUCGAUAGACACCUAGAAGGCCUGACAUGAGGAUCACCCAUGUGUCCUACCGG | – | – | 14.1 | 23.2 |
| AAAAGGUUAGGAUAUGCGUGGAAAAAGUGUAUCUAAAAAAAACAUGAGGAUCACCCAUGUAGAAGGGACUUAAA | – | – | 45.3 | 44 |
| GGACGACUCAUUAACAUGAGGAUCACCCAUGUCAAAAGACAUGAGGAUAUGGAUCCUAAUUGGAUCCAGAAGGCAUGGUCGUCC | 944 | 51.8 | – | – |
| GUUAUACAUGAGGAUCACCCAUGUCAAUGUAGUCGAGGAUAUGGGCAGCUAUGAGGCGUACUAGAAGGCGAUGAGU | 156 | 44.5 | – | – |
| UGUGGUGAAGUAGGAUAUCAACACACAUGAGGAUCACCCAUGUUAGAUGUGGAUGUUGUAUGUUAUGAGAAGGACUUCGGUGCG | – | – | 23.6 | 89 |
| ACUGCAUAGGCAGGAUAUGCAAUAAUUCGAAUAAAAUAUAACGAAUUAACAUGAGGAUCACCCAUGUAGAAGGGCCUGUGCAGU | – | – | 6.46 | 5.46 |
| ACAUGAGGAUCACCCAUGUUGAAUUAGGAUAUUUGACUGCGCAUGAGGUUCUCCCAUGUUCAACCGGAGAAGGGAUUAAUAAUU | 273 | 150 | – | – |
| UCGCCAGGUACAGGAUAUGUGGAUCAGUUAAGUAACUUACUGAACAUGAGGAUCACCCAUGUAUCACAGAAGGGUGCCUCAAAA | 164 | 11.1 | – | – |
| UUCAAGUUGCGAGGAUAUCGUGUUAACAUGAGGAUCACCCAUGUAAAGGUUUAUUAAAUAAUCUUCGAGAAGGCGCUUAAUGUA | 24.1 | 20.8 | – | – |

| Sequence | apparent Kd [1] [nM] | apparent Kd [2] [nM] | apparent Kd [3] [nM] | apparent Kd [4] [nM] |
| --- | --- | --- | --- | --- |
| CUUUCGUGAGGAUAUGUGGCUUCGAUCGUGAGAUCGAGGAAACAGAAGGCACAUGAGGAUCACCCAUGUUCCUC | – | – | 35.9 | 421 |
| CGCUGUCACGCAGGAUAUGCAUUGGAUUACAAUGCAGAAGGGCGAUUACAUGAGGAUCACCCAUGUGUAGACAGUGAAGAAGAG | 300 | 42.3 | – | – |
| CCACGAGACUAAGGAUAUGGAGUGUCAACAUAAAACAUGAGGAUCACCCAUGUAAAGAGUACAAUUCAGAAGGUAGAGACGUGG | 21.9 | 21.5 | – | – |
| UAAAUGUCAGGAUAUUGUUAAUUUAGUUGUUUGUAUUAGUUCGAGAAGGGACAUGAGGAUCACCCAUGUUAAUU | – | – | 30.2 | 36 |
| AAUAAAUAUAAAUUUUAUUUGUCGUAGGAUAUGGGUGACAUGAGGAUCACCCAUGUUGCAGACGACCAGAAGGGCGGCGGAUAU | 117 | 23.2 | – | – |
| UUUGGGAACUCUAUGGGCCGCUACAUGAGGAUCACCCAUGUGCAGGAUAUAGGUGUUACUACCGCCUAGAAGGGCACAGACUGA | – | – | 23.4 | 42.5 |
| CCAUGCGGAUGAGGAUAUUCAUCUAUGAGGAUAGAAGAAGGCAUACAUGAGGAUCACCCAUGUAUACGCAUGAGGAUCCCUUAC | – | – | 24 | 26 |
| GCAGACGUAGUGAGGAUAUGCUCUACCUCGGUAGAGCAGAAGGCACAUGAGGAUCACCCAUGUGGUUCCUCUGC | – | – | 19.1 | 80.9 |
| GUUAUGUUAGGAUAUGCUUAUGGUGGGUGCUCAGAUAUGAUGCAGAAGGGACAUGAGGAUCACCCAUGUACUGU | – | – | 484 | 310 |
| GGGUACAUCGGAGGAUAUCAUGUAAAUACAUGAGGAUCACCCAUGUCGAUGGAGACAUCGGAGAUUGAGAAGGCCGAUGUAACG | 183 | 9.47 | – | – |
| CUGAUGUUAGGAUAUCAGGCUGUGCACGAAGACGGGCGGCAUGAGAAGGAACAUGAGGAUCACCCAUGUGACGG | – | – | 36.3 | 77.6 |
| AUUGUGUUAGGAUAUGCUUAUGGUGGGUAGUCCAGUAUGAAGUAGAAGGGACAUGAGGAUCACCCAUGUGCUCA | – | – | 60.1 | 56.2 |
| UCAUAACAUGAGGAUCACCCAUGUCAGGAUAUGAUACUAUGUACUUCGGUACAUAGUAUCAGAAGGGACAUGCU | – | – | 121 | 18.6 |
| CAUUAAUUAAUUAUAUUAAUUAUACAGGAUAUGUAACAUGAGGAUCACCCAUGUAUUCAAUGUAAACAGAAGGGUAUAUCUAGU | – | – | 14.6 | 13 |
| GUGAGUAGUCAGGAUAUGCUGUACAAAAGUACAGCAGAAGGGAUUACAUGAGGAUCACCCAUGUUUACUUCAUG | – | – | 73.1 | 279 |
| UCAUGUAUGUAGGAUAUCGAUGUCUUCGGACAUCGAGAAGGACGUACAUGAGGAUCACCCAUGUAACUUGCAUG | – | – | 17.9 | 16.6 |
| GUGCGGUGAGGAUAUACGUAGGUGAAAAUCUGUGUGCUCCUACAUGAGGAUCACCCAUGUAGAAGGCAUGUCAC | – | – | 15.5 | 27.8 |
| GUGCAAUGAGGAUAUACGUAGGUGAACAUCUGUGUGCUCCUACAUGAGGAUCACCCAUGUAGAAGGCAUGUCAC | – | – | 12.3 | 22.6 |
| GGUGGACAUGAGGAUCACCCAUGUGAGGAUAUCGGCCGGUUCGUGGUGGCUGGCGUCUCGAGAAGGCGCAUAGU | – | – | 35 | 45.7 |

| Sequence | apparent Kd [1] [nM] | apparent Kd [2] [nM] | apparent Kd [3] [nM] | apparent Kd [4] [nM] |
| --- | --- | --- | --- | --- |
| GGAUGAUAAAUAGGAUAUUAAUUGUAAUUAGGUUAAGAAGGAUUAAUGAUUUAAACGACCAGUUACAUGAGGAUCACCCAUGUU | 177 | 161 | – | – |
| AACGGGUGGGUAGGAUAUGGCUAUGUCUCAUUGCUAGAAGGACCAGCUGCUACAUGAGGAUCACCCAUGUCGUAGUGCAUCCAG | 88.2 | 13 | – | – |
| AACGAAAGCCAAGGAUAUGCAGGUGACAUGAGGAUCACCCAUGUGGAUUGUGAUCCUUAACUGAUGCAGAAGGUGGAUCUGUUG | – | – | 513 | 322 |
| UUGGACGUCGAAGGAUAUGUAGGAUAUUCCUACAUGAGGAUCACCCAUGUUGACAUGGAAGAAGGACAGAAGGACGAUGUCCAU | 479 | 6.78 | – | – |
| GAGGGUUAAGGAUAUACAUGAGGAUCACCCAUGUAUGGCAAGCCAUAAUCCUCAUUAAGUAGAAGGUAACCUUC | – | – | 11.7 | 15.3 |
| GUGUGCUGAGGAUAUACAGAGGAAGAUAAGAUAAGAUAAUGACAUGAGGAUCACCCAUGUAGAAGGCAGAGUGU | – | – | 29.7 | 42.4 |
| UGCAUGUAAGGAUAUGCAUCCGCCGGCGAACCGGCGCCACAGCAGAAGGUACAUGAGGAUCACCCAUGUGUCCC | – | – | 18.8 | 51.6 |
| GCAGGCUGCUCUGAAGCUACAUUCGAGGAUAUGAUCCAAGACAUGAGGAUCACCCAUGUAGAAGAUCAGAAGGCGAUGGCUAGG | 89.8 | 9.77 | – | – |
| ACAAAUGGAGGAUAUACAUGAGGAUCACCCAUGUUUAUCCUACAUAUGUGAUAAUAAUGUAGAAGGCCAUAUGA | – | – | 12.3 | 12.3 |
| CCAUGCGGAUGAGGAUAUUCAUCCAUGAGGAUAGAAGAAGGCAUACAUGAGGAUCACCCAUGUAUACGCAUGAGGAUCCCUUAC | – | – | 27.3 | 22.3 |
| UGGUACUAGGGAGGAUAUGGGUAGAUACAUGAGGAUCACCCAUGUUUAAGAAUGCCGAGAGGCAACUAGAAGGCCCUAGUACCU | 549 | 319 | – | – |
| AGAGCCGGCACCGAGGAUAUUCAUAUUAAAACAUGAGGAUCACCCAUGUAGGCCAGAAGGCCUUGGGAGAAGGCGGAUCGGCUCG | 707 | 39.5 | – | – |
| GCAAGGCAUGUAGGAUAUCGAGCUCAAAGAGCUCGAGAAGGACAUGAGGAUCACCCAUGUGCUCACAGACAGUGAGCGCCAUGC | – | – | 35.4 | 114 |
| GUAGCUAUCGGAGGAUAUUCAUGAAACAUGAGGAUCACCCAUGUUAAAUUGGGAGAAGGCCGAUAGCUACAAGAGCGAAAGCUC | 7.5 | 5.32 | – | – |
| CACCGGUGUACAGGAUAUGCAUCUACGUGGGCUGCAGAAGGGUACAUGAGGAUCACCCAUGUCAACGAAUCCUCAAAUUAGCGA | – | – | 1030 | 1130 |
| AUAUAGUCAGGAUAUCGAAGUGUGUGUUGGUUUGUAAUUUACGAGAAGGGACAUGAGGAUCACCCAUGUAGGAA | – | – | 40.1 | 34.9 |
| CACGUCAGGAAACGGAGCGGCCAACAUGAGGAUCACCCAUGUGAGGAUAUGCCUACUAAAAGUAGGCAGAAGGCACAAUUGGCA | – | – | 36.7 | 94.9 |
| UCCUUACUGGUCAGGAUAUACAUUCGCUACUCCUUGUAGAAGGGACAUGAGGAUCACCCAUGUACUUUACAUUC | – | – | 17.4 | 18.9 |
